SENP8 block-1: inhibitors of human SENP8 protease | 360,000 tested, 0.64% active | Q96LD8 | AID 602440 | recombinant SENP8, Nedd8 substrate fluorescence | inhibition, % at 20 µM; in the data active = inhibition mostly above about 40%, no sharp cut-off; inactive = mostly below about 27%
CendR NRP1 mod: alters CendR peptide binding to human NRP-1; O14786; FAM-RPARPAR peptide binding to NRP-1, fluorescence polarization; inhibition, % at 25 µM; 360,000 tested, 0.85% active;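 active = inhibition or corrected inhibition above about 18%, plus a signal ratio from 0.5 to 1.5, limit read from the data, passing the limit was not always enough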
SENP8 block-2: SENP8 protease inhibition; Q96LD8; inhibition, % at 10 µM; 330,000 tested, 1.2% active; purified SENP8, Z-RLRGG-aminoluciferin cleavage, luminescence; in the data active = inhibition above about 50%
SENP6 block: blocks the human protease SENP6; Q9GZR1; Recombinant SENP6 catalytic domain, aminoluciferin luminescence; inhibition, % at 10 µM; 330,000 tested, 1.8% active;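 active = inhibition above about 50% at the single tested dose, limit read from the data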;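 also: plate controls were DMSO wells with enzyme for no effect and DMSO wells lacking enzyme for full effect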
SENP7 block: blocks the human protease SENP7; 330,000 tested, 1.5% active; recombinant SENP7, Z-RLRGG-aminoluciferin luminescence, 40 min; inhibition, % at 5 µM; Q9BQF6;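 active = inhibition above about 50% at the single test dose, limit read from the data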;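 also: plate controls were DMSO with enzyme for no effect and no enzyme buffer wells for full effect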
Target sequence (Q9BQF6 706-1050 limits assumed): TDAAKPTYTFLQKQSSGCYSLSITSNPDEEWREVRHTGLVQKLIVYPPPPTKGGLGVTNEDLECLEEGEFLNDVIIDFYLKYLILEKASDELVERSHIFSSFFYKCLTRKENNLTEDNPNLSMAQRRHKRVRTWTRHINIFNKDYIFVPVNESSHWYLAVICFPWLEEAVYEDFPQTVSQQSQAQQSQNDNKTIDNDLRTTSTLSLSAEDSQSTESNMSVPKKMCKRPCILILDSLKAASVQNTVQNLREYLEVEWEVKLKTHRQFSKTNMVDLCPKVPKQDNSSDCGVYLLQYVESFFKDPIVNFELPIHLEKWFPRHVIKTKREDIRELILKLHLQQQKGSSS
SENP1 FRET inh: inhibitors of human SENP1 SUMO protease catalytic domain. recombinant SENP1 catalytic domain, CyPet-SUMO1-YPet FRET cleavage. Q9P0U3. 360,000 tested, 0.21% active. inhibition, % at 10 µM;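 active = inhibition at least 30% at 10 µM, raw YFP signal under a set limit, fluorescence ratio 0.5 to 1.5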;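 also: 0% = enzyme with DMSO and 100% = no enzyme wells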
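Controls: no-enzyme wells low, DMSO-plus-enzyme wells high control. Test system: human recombinant His6-tagged SENP1 catalytic domain enzyme. Reagent: SFCypet-SUMO1-SFYpet FRET protein substrate, 25 nM final. Doses: one dose per compound, 10 µM, 0.5% DMSO. Detection: FRET, CFP and YFP emission. Timing: 50 min reaction at room temperature.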
SENP8 confirm: human SENP8 inhibition, confirmed. shares compounds with SENP7 block. Recombinant SENP8, Z-RLRGG-aminoluciferin luminescence, 60 min. 6,200 tested, 40% active. AID 488912. inhibition, % at 12.5 µM;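 active = mean inhibition across replicates above about 50%, limit read from the data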
SENP6 confirm: human SENP6 inhibition, confirmed; shares compounds with SENP7 block; recombinant SENP6, Z-RLRGG-aminoluciferin luminescence; inhibition, % at 12.5 µM; 6,200 tested, 58% active
SENP7 conf: confirmation of human SENP7 protease inhibitors | shares compounds with SENP7 block | recombinant SENP7, Z-RLRGG-aminoluciferin luminescence, 40 min | inhibition, % at 12.5 µM | 6,200 tested, 69% active | AID 488917
Casp3 SENP sel: inhibits human caspase-3 in SENP selectivity test. 6,200 tested, 60% active. inhibition, % at 12.5 µM. purified caspase-3, Z-DEVD-aminoluciferin luminescence, 60 min. AID 488918. shares compounds with SENP7 block;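 active = mean inhibition above about 50%, limit read from the data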;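 also: plate controls were enzyme with DMSO for no effect and wells without caspase-3 for full effect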
Luc interf: counter-screen for SENP inhibitors: luminescence interference. Pre-incubated SENP8/Z-RLRGG-aminoluciferin, luciferase luminescence interference. inhibition, % at 12.5 µM. AID 488919. 6,200 tested, 39% active. shares compounds with SENP7 block;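 active = mean inhibition above about 50% when retested at one dose, limit read from the data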;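 also: plate controls were DMSO wells with completed reaction for no effect and substrate without enzyme for full effect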
Active calls of the source: *; · = no result shown. This is a sample that favours compounds with a hit; in the whole collection about 3.3% have one here.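 The calls were made as follows, unless noted: active = mean inhibition above about 50% in the one-dose retest (limit read from the data); inactive = the rest.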

SMILES	SENP8 block-1	CendR NRP1 mod	SENP8 block-2	SENP6 block	SENP7 block	SENP1 FRET inh	SENP8 confirm	SENP6 confirm	SENP7 conf	Casp3 SENP sel	Luc interf
CCn1c(SCC(=O)Nc2ccc(N3CCOCC3)cc2)nnc1C1CC1	9	17	1	5	2	4	·	·	·	·	·
CCOC(=O)c1c(NC(=O)CN2CCN(S(=O)(=O)c3cc(Cl)ccc3Cl)CC2)sc(C(=O)N(C)C)c1C	-6	-12	·	·	·	-1	·	·	·	·	·
O=C(Nc1cccc(-c2ccc(N3CCOCC3)nn2)c1)c1ccc(Cl)cc1	-9	-9	-13	-2	29	2	·	·	·	·	·
O=C(Nc1cccs1)Nc1nnc([C@@H]2C[C@H](O)[C@@H](CO)O2)s1	7	-13	·	·	·	-2	·	·	·	·	·
Cc1cc(N2CCN(C(C(=O)NC3CCCC3)C(C)(C)C)CC2)c2ccccc2n1 (configuration not stated)	0	1	·	·	·	0	·	·	·	·	·
O=C(Nc1c(-c2ccccc2)[nH][nH]c1=O)c1cccs1	21	11	·	·	·	3	·	·	·	·	·
CSc1nc2ccc(NC(=O)c3cc4ccccc4o3)cc2s1	-184	8	69*	5	93*	-3	-5	60*	84*	42	0
Cc1cc(C)cc(NC(=O)Nc2ccc3c(c2)CCC3)c1	3	-1	-26	7	21	-1	·	·	·	·	·
COc1ccc(OC)c(NC(=O)CSc2nc3[nH]c(=O)[nH]c(=O)c3s2)c1	5	-6	·	·	·	-7	·	·	·	·	·
Cc1ccc(NC(=O)c2ccc(OCC3CCCO3)cc2)cc1Cl (configuration not stated)	6	4	·	·	·	-1	·	·	·	·	·
O=C(c1ccc(COc2ccc(Cl)cc2)cc1)N1CCCCC1	16	22	63*	87*	75*	1	81*	78*	91*	60*	66*
COc1ccc(OCC(O)COc2ccc(C(=O)O)cc2)cc1 (configuration not stated)	16	-1	0	-4	2	-1	·	·	·	·	·
Oc1ccc(NCc2cccc(OCc3ccccc3)c2)cc1	43*	6	-7	69*	0	5	-30	-24	-7	-4	6
O=C(CNc1ccc2ccccc2c1)N/N=C/c1ccc([N+](=O)[O-])o1	-173	-4	7	54*	12	-19	-14	16	-2	-6	-9
CCCCCCCCN1C(=O)[C@H](CC(=O)NCCCC)C[C@@]2(C(=O)OC)CC(C)(C)CC=C12	11	17	·	·	·	3	·	·	·	·	·
Cc1cccc(C)c1C(O)c1ncc(-c2ccccc2F)[nH]1 (configuration not stated)	20	4	·	·	·	-2	·	·	·	·	·
c1ccc(-c2cc(-c3ccccc3)on2)cc1	32	4	87*	-10	98*	1	5	85*	48	56*	45
O=C(N/N=C/c1ccccc1Cl)c1nc2ccc([N+](=O)[O-])cc2c(=O)[nH]1	-50	-78	75*	57*	46	-34	47	53*	48	50*	45
COC(=O)C[C@@H]1C=C[C@@H](NS(=O)(=O)c2ccccc2OC)[C@@H](CO)O1	10	1	·	·	·	1	·	·	·	·	·
CCn1c(C)nc2cc(N)ccc21	25	10	-3	0	-2	4	·	·	·	·	·
Cc1ccc(-c2ccc(CCC(=O)O)o2)cc1	-1	-6	19	58*	25	0	74*	70*	86*	61*	76*
O=C(O)c1ccc(N/N=C/c2ccc(-c3cccc(Cl)c3)o2)cc1	-449	-5	58*	1	13	-46	82*	82*	90*	7	82*
